Active and inactive are the calls of the source. No cut-off for these calls is given here.
Tests used:
[1] = tested on: KB; assay: Cytotoxicity against human KB cells after 3 days by resazurin microplate assay; format: functional, cell-based
In short: (§1)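 Log-phase cells seeded at 7×10^4 cells/mL (KB) or 9×10^4 cells/mL (MCF-7) onto compounds in 0.5% DMSO. Incubated 3 days at 37 °C, 5% CO₂, then resazurin added for 4 h. Fluorescence read at ex 530/em 590 nm. IC50 by curve fit from 6 two-fold serial dilutions. Doxorubicin positive, 0.5% DMSO negative control. Mean of three replicates ± SD.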

[2] = tested on: MCF7; assay: Cytotoxicity against human MCF7 cells after 3 days by resazurin microplate assay; format: functional, cell-based; in short: as §1
[3] = tested on: Vero; assay: Cytotoxicity against african green monkey Vero cells expressing GFP after 4 days by fluorescence assay; format: cell-based; conditions: Chlorocebus sabaeus, 96 h
In short: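 Vero (African green monkey kidney) cells stably transfected with pEGFP-N1, kept in MEM with 10% heat-inactivated FBS, 2 mM L-glutamine, 1 mM pyruvate, geneticin. Cells seeded at 3.3 × 10⁴ cells/mL onto compounds diluted in 0.5% DMSO, 4 days at 37 °C, 5% CO₂. Bottom-read fluorescence (ex 485/em 535 nm), day-0 background subtracted. IC50 by curve fit from 6 two-fold dilutions.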

[4] = tested on: NCI-H187; assay: Cytotoxicity against human NCI-H187 cells after 5 days by resazurin microplate assay; format: functional, cell-based; conditions: NCI-H187, 120 h
In short: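 Log-phase NCI-H187 cells diluted to 9×10^4 cells/mL and seeded onto compounds in 0.5% DMSO. After 5 days at 37 °C, 5% CO₂, resazurin added for 4 h. Fluorescence read at ex 530/em 590 nm. IC50 fitted from 6 two-fold serial dilutions. Doxorubicin and 0.5% DMSO controls. Mean of three replicates ± SD.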

[5] = biological target: DNA topoisomerase 2-alpha (Homo sapiens) (UniProt P11388); assay: Inhibition of human topoisomerase 2alpha-mediated decatenation of kinetoplast DNA at 50 uM after 1 hr using ethidium bromide by agarose gel electrophoresis analysis
In short: (§2)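 Doxorubicin as positive control. Stopped with Sarkosyl loading dye. Run on 1% agarose in 0.5x TBE with ethidium bromide at 50 V, imaged under UV. Decatenated and linearized kDNA used as markers.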

[6] = biological target: DNA topoisomerase 2-alpha (Homo sapiens) (UniProt P11388); assay: Inhibition of human topoisomerase 2alpha-mediated decatenation of kinetoplast DNA at 10 uM after 1 hr using ethidium bromide by agarose gel electrophoresis analysis relative to doxorubicin; in short: as §2
[7] = biological target: DNA topoisomerase 2-alpha (Homo sapiens) (UniProt P11388); assay: Inhibition of human topoisomerase 2alpha-mediated decatenation of kinetoplast DNA at 20 uM after 1 hr using ethidium bromide by agarose gel electrophoresis analysis; in short: as §2
[8] = Homo sapiens, KB, 72 h, read-out: IC50
[9] = Homo sapiens, MCF7, 72 h, read-out: IC50

Chain of DNA topoisomerase 2-alpha (Homo sapiens) (P11388 whole entry): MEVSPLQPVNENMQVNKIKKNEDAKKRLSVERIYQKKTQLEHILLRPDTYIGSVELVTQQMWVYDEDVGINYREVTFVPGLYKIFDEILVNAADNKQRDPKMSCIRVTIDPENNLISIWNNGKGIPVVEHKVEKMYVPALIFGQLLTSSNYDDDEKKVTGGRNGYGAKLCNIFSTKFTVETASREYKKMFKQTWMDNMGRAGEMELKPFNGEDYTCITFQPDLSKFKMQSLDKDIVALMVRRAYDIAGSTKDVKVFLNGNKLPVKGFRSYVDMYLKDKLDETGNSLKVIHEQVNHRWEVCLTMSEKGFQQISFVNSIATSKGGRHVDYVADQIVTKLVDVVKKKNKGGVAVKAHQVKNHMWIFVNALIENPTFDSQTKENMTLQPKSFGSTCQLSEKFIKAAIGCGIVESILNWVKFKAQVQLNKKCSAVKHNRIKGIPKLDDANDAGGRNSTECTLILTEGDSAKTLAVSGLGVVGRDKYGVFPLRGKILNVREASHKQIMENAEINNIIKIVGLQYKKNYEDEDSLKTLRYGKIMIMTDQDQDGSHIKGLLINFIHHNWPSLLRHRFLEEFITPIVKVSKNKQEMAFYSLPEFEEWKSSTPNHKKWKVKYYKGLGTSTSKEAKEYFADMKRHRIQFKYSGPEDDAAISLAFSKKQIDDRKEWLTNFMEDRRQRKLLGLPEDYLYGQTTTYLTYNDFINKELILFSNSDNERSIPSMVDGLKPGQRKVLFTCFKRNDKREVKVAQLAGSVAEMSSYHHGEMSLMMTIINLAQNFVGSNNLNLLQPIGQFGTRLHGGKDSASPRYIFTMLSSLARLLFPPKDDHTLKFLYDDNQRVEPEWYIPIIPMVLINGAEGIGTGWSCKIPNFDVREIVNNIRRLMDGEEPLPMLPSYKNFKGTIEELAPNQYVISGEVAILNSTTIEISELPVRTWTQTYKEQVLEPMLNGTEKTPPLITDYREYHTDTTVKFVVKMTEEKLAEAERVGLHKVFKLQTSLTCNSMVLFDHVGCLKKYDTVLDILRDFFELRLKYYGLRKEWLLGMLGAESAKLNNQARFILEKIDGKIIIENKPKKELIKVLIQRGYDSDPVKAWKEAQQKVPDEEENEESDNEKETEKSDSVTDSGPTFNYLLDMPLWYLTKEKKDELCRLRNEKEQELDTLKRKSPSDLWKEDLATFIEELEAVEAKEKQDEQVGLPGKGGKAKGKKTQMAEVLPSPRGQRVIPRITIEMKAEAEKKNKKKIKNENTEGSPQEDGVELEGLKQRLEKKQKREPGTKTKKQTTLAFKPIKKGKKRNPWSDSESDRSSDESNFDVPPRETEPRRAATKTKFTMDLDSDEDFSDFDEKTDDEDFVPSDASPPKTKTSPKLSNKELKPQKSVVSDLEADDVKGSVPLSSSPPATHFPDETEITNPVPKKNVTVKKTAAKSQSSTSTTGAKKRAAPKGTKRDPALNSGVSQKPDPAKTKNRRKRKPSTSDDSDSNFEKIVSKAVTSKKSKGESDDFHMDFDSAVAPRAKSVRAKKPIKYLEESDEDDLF

COc1ccc(OC)c(C(=O)NCC(C)(C)CC2=C(O)C(=O)c3ccccc3C2=O)c1
IC50 [1, 8]: 86.6 µM | IC50 [2, 9]: 99.4 µM | IC50 [3]: 89.1 µM | IC50 [4]: 40.9 µM

COc1ccc(O)c(C(=O)NCC(C)(C)CC2=C(O)C(=O)c3ccccc3C2=O)c1
IC50 ([1]; kb): Not Active | IC50 [2, 9]: 39.6 µM | IC50 [3]: 31.1 µM | IC50 [4]: 15 µM

COc1ccccc1C(=O)NCC(C)(C)CC1=C(O)C(=O)c2ccccc2C1=O
IC50 [1, 8]: 26.3 µM | IC50 [2, 9]: 111 µM | IC50 [3]: 31.2 µM | IC50 [4]: 42.9 µM

COc1c(C(=O)NCC(C)(C)CC2=C(O)C(=O)c3ccccc3C2=O)ccc2ccccc12
IC50 [1, 8]: 66.9 µM | IC50 [2, 9]: 39.8 µM | IC50 [3]: 47.3 µM | IC50 [4]: 37 µM

CC(C)(CNC(=O)c1ccccc1O)CC1=C(O)C(=O)c2ccccc2C1=O
IC50 [1, 8]: 44.9 µM | IC50 [2, 9]: 28.1 µM | IC50 [3]: 32.1 µM | IC50 [4]: 8.83 µM | inhibition [5]: Active | inhibition [6]: inactive

COC1=C(CC(C)(C)CNC(=O)c2cc(OC)ccc2OC)C(=O)c2ccccc2C1=O
IC50 [1, 8]: 34.3 µM | IC50 [2, 9]: 57.9 µM | IC50 [3]: 36.2 µM | IC50 [4]: 74.3 µM

COC1=C(CC(C)(C)CNC(=O)c2ccc3ccccc3c2)C(=O)c2ccccc2C1=O
IC50 [1, 8]: 34.1 µM | IC50 [2, 9]: 52.5 µM | IC50 [3]: 36 µM | IC50 [4]: 25.7 µM

COC1=C(CC(C)(C)CNC(=O)c2cc(OC)c3ccccc3c2OC)C(=O)c2ccccc2C1=O
IC50 [1, 8]: 41.2 µM | IC50 ([2]; mcf7): Not Active | IC50 [3]: 30.1 µM | IC50 [4]: 19.6 µM

COC1=C(CC(C)(C)CNC(=O)c2ccccc2OC)C(=O)c2ccccc2C1=O
IC50 [1, 8]: 33.2 µM | IC50 [2, 9]: 70.7 µM | IC50 [3]: 27.3 µM | IC50 [4]: 34.7 µM

COC1=C(CC(C)(C)CNC(=O)c2ccc3ccccc3c2OC)C(=O)c2ccccc2C1=O
IC50 [1, 8]: 64.1 µM | IC50 [2, 9]: 95.7 µM | IC50 [3]: 60.6 µM | IC50 [4]: 53.2 µM

COc1cccc2c1C(=O)c1c(O)c3c(c(O)c1C2=O)C[C@@](O)(C(=O)CO)C[C@@H]3O[C@H]1C[C@H](N)[C@H](O)[C@H](C)O1 [DOXORUBICIN]
IC50 [1, 8]: 0.9 µM | IC50 [3]: 28.8 µM | IC50 [4]: 0.16 µM

CC(C)(CNC(=O)c1ccc2ccccc2c1)CC1=C(O)C(=O)c2ccccc2C1=O
IC50 [1, 8]: 9 µM | IC50 [2, 9]: 28.2 µM | IC50 [3]: 46.6 µM | IC50 [4]: 19.5 µM | inhibition [5]: Active | inhibition [6]: inactive

CC(C)(CNC(=O)c1ccc2ccccc2c1O)CC1=C(O)C(=O)c2ccccc2C1=O
IC50 [1, 8]: 26.9 µM | IC50 [2, 9]: 79.5 µM | IC50 [3]: 93.7 µM | IC50 [4]: 14.4 µM | inhibition [5]: Active | inhibition [6]: inactive | inhibition [7]: Active

COc1cc(C(=O)NCC(C)(C)CC2=C(O)C(=O)c3ccccc3C2=O)c(OC)c2ccccc12
IC50 [1, 8]: 47 µM | IC50 ([2]; mcf7): Not Active | IC50 [3]: 17.7 µM | IC50 [4]: 19.8 µM | inhibition [5]: Active | inhibition [6]: inactive

COc1cc(C(=O)NCC(C)(C)CC2=C(O)C(=O)c3ccccc3C2=O)c(O)c2ccccc12
IC50 [1, 8]: 8.62 µM | IC50 [2, 9]: 35.6 µM | IC50 [3]: 15.8 µM | IC50 [4]: 26 µM | inhibition [5]: Active | inhibition [6]: inactive | inhibition [7]: Active

COC1=C(CC(C)(C)CNC(=O)c2ccccc2)C(=O)c2ccccc2C1=O
IC50 [1, 8]: 117 µM | IC50 [2, 9]: 61.8 µM | IC50 [3]: 12.3 µM | IC50 [4]: 19.1 µM

CC(C)(CNC(=O)c1ccccc1)CC1=C(O)C(=O)c2ccccc2C1=O
IC50 [1, 8]: 15.2 µM | IC50 [2, 9]: 37.1 µM | IC50 [3]: 50.5 µM | IC50 [4]: 40.1 µM

From ChEMBL document CHEMBL1944598, “First synthesis and anticancer activity of novel naphthoquinone amides” (Eur J Med Chem, 2012)
